From PubChem BioAssay
KCNQ1 block – inhibitors of human KCNQ1 potassium channel | P51787 | CHO-K1 KCNQ1, FluxOR thallium flux fluorescence; active compounds read high | B-score at 10 µM | hit rate 1.3% among 310,000 | AID 2642;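 active = compounds whose thallium flux B-score, printed positive for inhibition, exceeds three library SD while starting fluorescence stays within three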;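 note: channel opened by potassium depolarization with thallium stimulus after 20 min compound exposure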
KCNQ1 pot – potentiators or activators of human KCNQ1 potassium channel; AID 2648; P51787; B-score at 10 µM; hit rate 0.35% among 310,000; CHO-K1 KCNQ1, thallium flux FluxOR fluorescence; active compounds read high;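 active = fluorescence ratio B-score, a plate-corrected score, at least three library SD, with initial intensity B-score within 5 SD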
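Material: CHO-K1 cells stably expressing KCNQ1. Medium: assay buffer for compound exposure, DMSO matched across wells. Reagent: K+/Tl+ depolarizing stimulus. Compound dosing: single-concentration screen. Times: 37 °C overnight plating, 90-min dark dye load, 20-min compound pretreatment. Technique: FluxOR Tl+ flux fluorescence.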
Kir21 block – inhibitors of mouse Kir2.1 inward-rectifier potassium channel; P35561; hit rate 0.85% among 310,000; HEK293-Kir2.1, FluxOR thallium flux fluorescence; active compounds read low; AID 1672; B-score at 10 µM;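 active = fluorescence ratio B-score at or below minus 3 SD of library scores, with starting-brightness B-score within 2 SD, cut at about -4.2 in these data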;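 note: channel flux triggered by added potassium and thallium sulfate stimulus; B-score of peak minus minimum fluorescence over baseline after thallium stimulus; more negative B-score means stronger Kir2.1 block with less thallium influx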
KCNK9 inh – human KCNK9 channel inhibition | hit rate 1.2% among 310,000 | HEK293 KCNK9, FluxOR thallium flux fluorescence; active compounds read low | Q9NPC2 | B-score at 10 µM;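 active = ratio B-score over 3 SD below the library mean, with starting fluorescence within 5 SD of its mean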;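 note: negative B-score means less thallium flux so channel inhibition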
Target sequence (Q9NPC2 whole entry, looked up): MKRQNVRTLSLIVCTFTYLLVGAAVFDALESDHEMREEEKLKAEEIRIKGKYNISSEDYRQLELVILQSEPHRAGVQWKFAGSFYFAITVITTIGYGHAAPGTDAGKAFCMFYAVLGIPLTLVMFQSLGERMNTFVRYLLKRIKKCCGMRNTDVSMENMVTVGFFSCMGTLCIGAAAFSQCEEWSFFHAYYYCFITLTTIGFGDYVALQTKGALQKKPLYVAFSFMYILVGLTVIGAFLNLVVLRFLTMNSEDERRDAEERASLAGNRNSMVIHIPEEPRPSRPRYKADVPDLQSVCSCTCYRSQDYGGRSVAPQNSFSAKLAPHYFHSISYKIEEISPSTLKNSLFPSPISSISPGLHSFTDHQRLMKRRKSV
hERG protect – shields human hERG channel from block by proarrhythmic agents. Q12809. CHO-hERG, FluxOR thallium flux, dofetilide IC70 present. activation (rescue from dofetilide block), less the hit threshold, % at 10 µM. hit rate 0.51% among 310,000. AID 1511;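 active = activation above the mean of controls blocked by dofetilide plus 5 SD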;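 note: thallium influx through hERG after potassium depolarization seen as dye fluorescence rise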
KCNK3 inh – human KCNK3 channel inhibition, primary screen; B-score at 10 µM; O14649; hit rate 0.84% among 340,000; AID 602410; CHO-KCNK3 thallium flux, FluxOR fluorescence; active compounds read low;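 active = B-score under library mean minus 4 SD, starting fluorescence ratio at most library mean plus 5 SD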;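 note: more negative B-score means stronger inhibition of thallium flux through KCNK3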
Active calls of the source: *; i = inactive; / = not tested or not shown. The list is not random: actives were taken first. Their share in the collection is about 3.7%.

SMILES	KCNQ1 block	KCNQ1 pot	Kir21 block	KCNK9 inh	hERG protect	KCNK3 inh
CC1CCCN(c2ccc(C(=O)Nc3ccc4c(c3)OCO4)cc2[N+](=O)[O-])C1 (configuration not stated)	6*	i	-1.6	i	-7	i
COc1ccc(C)cc1NC(=O)c1cccc(-c2ccc(OC(C)=O)cc2)c1	i	i	-0.85	-8.1*	-6	i
O=C(NCCCN1CCOCC1)NC12CC3CC(CC(C3)C1)C2	6*	i	-0.39	i	-7	i
O=C1c2ccccc2C(=O)N1CCC(c1ccc(F)cc1)c1ccco1 (configuration not stated)	i	i	-4.8*	i	-17	i
CCn1ncc(Cl)c1C(=O)NC(=S)Nc1ccccc1Br	i	26*	-0.24	i	35*	i
Cc1ccc(S(=O)(=O)NCC(=O)OCC(=O)NCc2cccs2)cc1	i	i	0.03	i	-15	i
Cc1ccc(C(=O)Nc2nc(-c3ccco3)c(-c3ccco3)s2)o1	/	/	/	/	/	-11*
C[C@H](CO)N1C[C@H](C)[C@@H](CN(C)C(=O)Nc2ccccc2)Oc2c(NS(=O)(=O)c3cccs3)cccc2C1=O	/	/	/	/	/	i
Cc1ccc(C(=O)OCC(=O)N(CCc2ccccc2)Cc2ccccc2)cc1S(=O)(=O)N1CCOCC1	i	i	0.09	i	-9	i
O=NN(CCc1ccncc1)c1ccc(OCc2ccccc2)cc1	10*	i	0.01	i	-20	-9.1*
CNCc1cc(Br)c(OCC(=O)Nc2ccccc2OC)c(OC)c1	i	i	0.03	i	-21	i
Cc1cc(Br)cc(/C=N/NC(=O)c2ccc3c(c2)OCO3)c1O	8*	i	1.1	i	-5	i
Cc1cc(C(=O)NC2CC(C)(C)Cc3c2cnn3-c2ccc(F)cc2)no1 (configuration not stated)	i	i	1.6	i	-13	i
CC(=O)CSc1ncnc2sc3c(c12)CCC(C)C3 (configuration not stated)	i	33*	1.5	i	50*	i
O=C(CC(=O)c1ccccc1)CC(O)(C=Cc1ccccc1)c1ccccc1 (configuration not stated)	/	/	/	/	/	-9.1*
Cc1ccccc1Nc1nc(-c2sc(NC(=O)c3ccc([N+](=O)[O-])cc3)nc2C)cs1	7*	i	1.5	i	-12	/
C=CCn1c(CSCc2ccc(Cl)cc2)nnc1SCC(=O)NCc1ccccc1	i	i	-4.8*	i	-9	i
CCN1C(=O)C(CC(=O)Nc2ccc(OC)cc2)N(CCc2ccccc2F)C1=S (configuration not stated)	i	i	0	i	-11	i
CCCCOc1ccc(C(=O)NCC(=O)NCCOc2ccccc2OC)cc1	/	/	/	/	/	i
Cc1ccc(-c2nn(-c3ccccc3)cc2/C=N/n2c(-c3ccncc3)n[nH]c2=S)cc1	i	i	-1.3	i	-3	i
O=C(Nc1cccc(Br)c1)c1cc(S(=O)(=O)N2CCOCC2)cs1	i	i	0.3	i	-7	i
Cn1c(-c2sccc2OCc2ccc(Cl)cc2Cl)n[nH]c1=S	i	i	-5.5*	i	-11	i
CC(=O)Nc1nc2c(F)cccc2s1	i	18*	0.33	i	3	i
Cc1ccc(/C=C2\SC(=S)N(NS(=O)(=O)c3ccc(C)cc3)C2=O)cc1	i	27*	0.68	i	-5	i
C=CC1CN(C(=O)OCC(Cl)(Cl)Cl)C2CC3c4ccc(OC)cc4NC3C3CC1C2CO3 (configuration not stated)	7*	i	-0.73	i	-17	/
SMILES	KCNQ1 block	KCNQ1 pot	Kir21 block	KCNK9 inh	hERG protect	KCNK3 inh
COc1ccc(C(=O)/C=C2/c3ccccc3CC(C)(C)N2C)cc1OC	i	i	-0.17	i	-3	i
O=C(CN(CCO)c1ccccc1)Nc1ccc(Cl)c(S(=O)(=O)N2CCOCC2)c1	i	i	-2.2	i	-10	i
O=C(NNC(=O)c1ccncc1)Nc1ccc(N=Nc2ccccc2)cc1	/	/	/	/	/	i
O=c1oc2cc(O)ccc2c2c1CCCC2	i	i	-6.5*	i	-24	i
CCn1c(C)c(C(C)=O)c(N2CCN(c3ccccn3)CC2)nc1=S	i	i	2.3	-6.7*	2	i
COCCN(CCOC)Cc1c(O)ccc2c1O/C(=C\c1ccc(C)o1)C2=O	9*	i	-6.8	i	-22	i
COc1ccc(N2CCN(C(=S)NC(=O)c3cccs3)CC2)c([N+](=O)[O-])c1	i	13*	0.05	i	-7	i
COC(=O)c1c(NS(=O)(=O)Cc2ccccc2)sc2c1CCCC2	i	13*	-0.48	i	18*	i
COc1ccc(CNCCC(c2ccccc2)c2ccc3c(c2)OCO3)cc1 (configuration not stated)	i	i	-8.1*	i	-16	i
O=C(C1CCCC1)N1CCCC(Nc2ccc(F)cc2)C1 (configuration not stated)	i	i	-0.02	i	-11	i
O=C(CN1CCOCC1)Nc1ccccc1Sc1ccccc1	i	i	-6.3*	i	-11	i
CCOc1ccccc1NC(=O)NC1CC2CCCC(C1)N2Cc1nnnn1CCc1ccccc1 (configuration not stated)	i	i	0.37	i	-7	-9.1*
O=C(CSC(=S)N1CCCCC1)Nc1ncc2c(n1)CCCC2=O	i	i	-0.03	i	-12	i
O=C(c1cnn(C(=O)c2ccco2)c1)c1ccccc1O	/	/	/	/	/	i
c1csc(CCNc2ncnc3sc4c(c23)CCC4)c1	i	i	0.77	i	-18	-8.7*
CC(C)Cc1ccc(/C=C/C(=O)NC2CC2)cc1	i	i	-0.33	i	-11	i
CN1CCC(=NNC(=O)CSc2ccc(Cl)cc2)CC1	i	i	1.3	i	-4	i
COc1ccc(Nc2sc(C(=O)c3ccc(Cl)cc3)c(N)c2C(=O)Nc2ccccc2OC)cc1	i	i	-0.12	i	-6	i
CC(C)(C)c1cc(CCC(=O)NCc2cccnc2)cc(C(C)(C)C)c1O	i	i	-5.1*	i	-4	i
COc1cccc(C(=O)OC(C)CN2CCCC2)c1 (configuration not stated)	i	i	0.64	i	-2	i
Cc1c(C)c2c(OCC(=O)N3CCC(C(=O)O)CC3)cc3c(c2oc1=O)CCC(C)(C)O3	i	i	-0.84	i	-10	i
Cc1cc(NCCNC2=CC(=O)CCC2)nc2ccccc12	i	i	2.1	i	-5	i
